Data reported in ChEMBL document CHEMBL1141407, “Synthesis and evaluation of 1,2,3-triazole containing analogues of the immunostimulant alpha-GalCer” (2007).
The source made the active and inactive calls. No cut-off for these calls is given here.

Assays:
[1] = test system: Splenocyte; experiment: Stimulation of IL4 secretion from C57BL/6 mouse splenocytes at 125 ng/mL after 72 hrs relative to alphaGalCer; assay type: functional
How it was run: (§1)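 Splenocytes from naive C57BL/6 mice were cultured with glycolipid at various concentrations for 72 h. IFN-γ and IL-4 in the supernatant were measured by ELISA and expressed as relative activities. Data are means ± SD of duplicates, representative of two experiments; significance by Student's t test.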

[2] = test system: Mus musculus; experiment: Elevation of IFN-gamma in C57B/6 mouse at 1 ug, iv; assay type: functional, organism-based
How it was run: (§2)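 Naive C57BL/6 mice given glycolipid at 1 µg/mouse by intravenous injection; serum IFN-γ and IL-4 measured by ELISA at several time points after dosing. Data are means ± SD of three mice, representative of two separate experiments.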

[3] = test system: Mus musculus; experiment: Elevation of IL4 in C57B/6 mouse at 1 ug, iv; assay type: functional, organism-based; how it was run: as §2
[4] = test system: DN32.D3; experiment: Stimulation of IL2 production in DN32.D3 cells at 500 ng/mL after 16 hrs; assay type: functional, cell-based; conditions: Mus musculus
How it was run: (§3)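 Rat basophilic leukemia cells transfected with mouse CD1d were pulsed with glycolipid at various concentrations for 4 h, then washed three times with PBS. They were co-cultured with DN32.D3 NKT hybridoma cells (Vα14+) for 16 h, and IL-2 in the supernatant was measured by ELISA. Data are means ± SD of duplicates, representative of two experiments.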

[5] = test system: Mus musculus; experiment: Elevation of IFN-gamma in C57B/6 mouse at 1 ug, iv after 12 hrs; assay type: functional, organism-based; how it was run: as §2
[6] = test system: Splenocyte; experiment: Stimulation of IL4 secretion from C57BL/6 mouse splenocytes at 32 ng/mL after 72 hrs; assay type: functional; how it was run: as §1
[7] = test system: Splenocyte; experiment: Stimulation of IFN-gamma secretion from C57BL/6 mouse splenocytes at 125 ng/mL after 72 hrs; assay type: functional; how it was run: as §1
[8] = test system: Splenocyte; experiment: Stimulation of IL4 secretion from C57BL/6 mouse splenocytes at 125 ng/mL after 72 hrs; assay type: functional; how it was run: as §1
[9] = test system: Splenocyte; experiment: Stimulation of IFN-gamma secretion from C57BL/6 mouse splenocytes at 32 ng/mL after 72 hrs; assay type: functional; how it was run: as §1
[10] = test system: Mus musculus; experiment: Elevation of IL4 in C57B/6 mouse at 1 ug, iv after 2 hrs; assay type: functional, organism-based; how it was run: as §2
[11] = test system: Splenocyte; experiment: Stimulation of IFN-gamma secretion from C57BL/6 mouse splenocytes at 32 ng/mL after 72 hrs relative to alphaGalCer; assay type: functional; how it was run: as §1
[12] = test system: Splenocyte; experiment: Stimulation of IFN-gamma secretion from C57BL/6 mouse splenocytes at 125 ng/mL after 72 hrs relative to alphaGalCer; assay type: functional; how it was run: as §1
[13] = test system: DN32.D3; experiment: Stimulation of IL2 production in DN32.D3 cells at 32 ng/mL after 16 hrs; assay type: functional, cell-based; conditions: Mus musculus; how it was run: as §3
[14] = test system: Splenocyte; experiment: Stimulation of IL4 secretion from C57BL/6 mouse splenocytes at 32 ng/mL after 72 hrs relative to alphaGalCer; assay type: functional; how it was run: as §1
[15] = test system: DN32.D3; experiment: Stimulation of IL2 production in DN32.D3 cells after 16 hrs; assay type: functional, cell-based; conditions: Mus musculus; how it was run: as §3

CCCCCCCCCCCCCCCCCCCCCCCc1cn([C@@H](CO[C@H]2O[C@H](CO)[C@H](O)[C@H](O)[C@H]2O)[C@H](O)[C@H](O)CCCCCCCCCCCCCC)nn1
Activity [1]: Active

CCCCCCCCCCCCCC[C@@H](O)[C@@H](O)[C@H](CO[C@H]1O[C@H](CO)[C@H](O)[C@H](O)[C@H]1O)n1cc(CCCCCC)nn1
Activity [2]: inactive | Activity [3]: inactive | Activity [4]: inactive

CCCCCCCCCCCCCC[C@@H](O)[C@@H](O)[C@H](CO[C@H]1O[C@H](CO)[C@H](O)[C@H](O)[C@H]1O)n1cc(CCCCCCC)nn1
Activity [1]: Active | Activity [2]: inactive | Activity [3]: inactive

CCCCCCCCCCCCCCCCCCCCCCCCCC(=O)N[C@@H](CO[C@H]1O[C@H](CO)[C@H](O)[C@H](O)[C@H]1O)[C@H](O)[C@H](O)CCCCCCCCCCCCCC [RGI-7000]
Activity [5]: Active | Activity [6]: 1.12 ng/mL | Activity [7]: 12.8 ng/mL | Activity [8]: 0.9 ng/mL | Activity [9]: 15.6 ng/mL | Activity [10]: Active

CCCCCCCCCCCCCCCCCCCCCCCCc1cn([C@@H](CO[C@H]2O[C@H](CO)[C@H](O)[C@H](O)[C@H]2O)[C@H](O)[C@H](O)CCCCCCCCCCCCCC)nn1
Activity [1]: 1.09 ng/mL | Activity [11]: 4.63 ng/mL | Activity [12]: 11.5 ng/mL | Activity [13]: Active | Activity [14]: 1.51 ng/mL

CCCCCCCCCCCCCCCCc1cn([C@@H](CO[C@H]2O[C@H](CO)[C@H](O)[C@H](O)[C@H]2O)[C@H](O)[C@H](O)CCCCCCCCCCCCCC)nn1
Activity [2]: inactive | Activity [3]: inactive | Activity [15]: inactive
